Reference: ChEMBL document CHEMBL3425469, “Discovery of imidazo[2,1-b]thiazole HCV NS4B inhibitors exhibiting synergistic effect with other direct-acting antiviral agents” (J Med Chem, 2015)

Tests used:
Hepatitis C virus [1] = test: Antiviral activity against Hepatitis C virus genotype 1b Con 1 infected in human HuH7 cells at 160 nM after 72 hrs by luciferase assay in presence of 5 uM clemizole; assay type: functional, Hepacivirus hominis, Huh-7
Outline: (§1)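 Stable Con1 GT1b bicistronic luciferase replicon in Huh-7 cells, 8000 cells/well. Test compound and a marketed DAA or clemizole added alone or together at varied concentrations, 0.5% DMSO final. 72 h at 37°C, then luciferase read with Bright-Glo. Inhibition expressed as % of untreated control, with cytotoxicity run in parallel. CI and DRI derived by the Chou–Talalay median-effect method.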

Hepatitis C virus [2] = test: Antiviral activity against Hepatitis C virus genotype 1b Con 1 infected in human HuH7 cells at 5 nM after 72 hrs by luciferase assay in presence of 0.02 nM daclatasvir; assay type: functional, Hepacivirus hominis, Huh-7
Outline: (§2)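 Huh-7 cells stably carrying a GT1b Con1 bicistronic luciferase replicon, seeded at 8000 cells/well. The test compound and the partner DAA are dosed orthogonally at various concentrations, final 0.5% DMSO, then incubated 72 h at 37°C. Bright-Glo luciferase read-out gives replicon inhibition as % of untreated control. Cytotoxicity is checked in parallel by CellTiter-Fluor. CI and DRI are derived by the Chou–Talalay median-effect method.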

Hepatitis C virus [3] = test: Antiviral activity against Hepatitis C virus genotype 1b Con1 infected in human HuH7 cells after 72 hrs by luciferase assay; assay type: functional, cell-based, Hepacivirus hominis; conditions: genotype 1b Con 1, Huh-7, 72 h
Outline: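 Huh-7 cells stably carrying a genotype 1b Con1 bicistronic luciferase replicon, seeded at 8000 cells/well. Compounds were added at 0.5% DMSO final and incubated at 37°C for 72 h. Read-out was Bright-Glo luciferase, with cell proliferation measured by CellTiter-Fluor. EC50 is the mean of at least two independent runs. Some values are given as percent inhibition at 10 µM.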

Hepatitis C virus [4] = test: Antiviral activity against Hepatitis C virus genotype 1b Con 1 infected in human HuH7 cells at 40 nM after 72 hrs by luciferase assay in presence of 3 nM simeprevir; assay type: functional, Hepacivirus hominis, Huh-7; outline: as §2
Hepatitis C virus [5] = test: Antiviral activity against Hepatitis C virus genotype 1b Con 1 infected in human HuH7 cells at 80 nM after 72 hrs by luciferase assay in presence of 60 nM sofobuvir; assay type: functional, Hepacivirus hominis, Huh-7; outline: as §2
Hepatitis C virus [6] = test: Antiviral activity against Hepatitis C virus genotype 1b Con 1 infected in human HuH7 cells at 5 nM after 72 hrs by luciferase assay in presence of 0.08 nM daclatasvir; assay type: functional, Hepacivirus hominis, Huh-7; outline: as §2
Hepatitis C virus [7] = test: Antiviral activity against Hepatitis C virus genotype 1b Con 1 infected in human HuH7 cells at 5 nM after 72 hrs by luciferase assay in presence of 60 nM sofobuvir; assay type: functional, Hepacivirus hominis, Huh-7; outline: as §2
Hepatitis C virus [8] = test: Antiviral activity against Hepatitis C virus genotype 1b Con 1 infected in human HuH7 cells at 2.5 nM after 72 hrs by luciferase assay in presence of 5 uM clemizole; assay type: functional, Hepacivirus hominis, Huh-7; outline: as §1
Hepatitis C virus [9] = test: Antiviral activity against Hepatitis C virus genotype 1b harboring P495A NS5B (thumb 1) mutation transfected in human HuH7 cells after 72 hrs by luciferase assay; assay type: functional, cell-based, Hepacivirus hominis; conditions: Huh-7, 72 h
Outline: (§3)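 Huh-7 cells were transiently electroporated with genotype 1b replicon RNA carrying the specified mutation and plated at 10000 cells/well. Compounds were added at 0.5% DMSO final for 72 h at 37°C. Read-out was Bright-Glo luciferase. EC50 is the mean of two independent runs within 2-fold of each other. A reference drug EC50 was measured alongside each mutant replicon to validate it.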

Hepatitis C virus [10] = test: Antiviral activity against Hepatitis C virus genotype 1b Con 1 infected in human HuH7 cells at 20 nM after 72 hrs by luciferase assay in presence of 6 nM simeprevir; assay type: functional, Hepacivirus hominis, Huh-7; outline: as §2
Hepatitis C virus [11] = test: Antiviral activity against Hepatitis C virus genotype 1b Con 1 infected in human HuH7 cells at 40 nM after 72 hrs by luciferase assay in presence of 240 nM sofobuvir; assay type: functional, Hepacivirus hominis, Huh-7; outline: as §2
Hepatitis C virus [12] = test: Antiviral activity against Hepatitis C virus genotype 1b Con 1 infected in human HuH7 cells at 20 nM after 72 hrs by luciferase assay in presence of 20 uM clemizole; assay type: functional, Hepacivirus hominis, Huh-7; outline: as §2
Hepatitis C virus [13] = test: Antiviral activity against Hepatitis C virus genotype 1b Con 1 infected in human HuH7 cells at 10 nM after 72 hrs by luciferase assay in presence of 6 nM simeprevir; assay type: functional, Hepacivirus hominis, Huh-7; outline: as §1
Hepatitis C virus [14] = test: Antiviral activity against Hepatitis C virus genotype 1b Con 1 infected in human HuH7 cells at 2.5 nM after 72 hrs by luciferase assay in presence of 0.16 nM daclatasvir; assay type: functional, Hepacivirus hominis, Huh-7; outline: as §1
Hepatitis C virus [15] = test: Antiviral activity against Hepatitis C virus genotype 1b Con 1 infected in human HuH7 cells at 160 nM after 72 hrs by luciferase assay in presence of 15 uM clemizole; assay type: functional, Hepacivirus hominis, Huh-7; outline: as §1
Hepatitis C virus [16] = test: Antiviral activity against Hepatitis C virus genotype 1b Con 1 infected in human HuH7 cells at 40 nM after 72 hrs by luciferase assay in presence of 15 uM clemizole; assay type: functional, Hepacivirus hominis, Huh-7; outline: as §2
Hepatitis C virus [17] = test: Antiviral activity against Hepatitis C virus genotype 1b Con 1 infected in human HuH7 cells at 5 nM after 72 hrs by luciferase assay in presence of 0.16 nM daclatasvir; assay type: functional, Hepacivirus hominis, Huh-7; outline: as §2
Hepatitis C virus [18] = test: Antiviral activity against Hepatitis C virus genotype 1b Con 1 infected in human HuH7 cells at 160 nM after 72 hrs by luciferase assay in presence of 24 nM simeprevir; assay type: functional, Hepacivirus hominis, Huh-7; outline: as §1
Hepatitis C virus [19] = test: Antiviral activity against Hepatitis C virus genotype 1b Con 1 infected in human HuH7 cells at 2.5 nM after 72 hrs by luciferase assay in presence of 12.5 uM clemizole; assay type: functional, Hepacivirus hominis, Huh-7; outline: as §1
Hepatitis C virus [20] = test: Antiviral activity against Hepatitis C virus genotype 1b Con 1 infected in human HuH7 cells at 40 nM after 72 hrs by luciferase assay in presence of 0.04 nM daclatasvir; assay type: functional, Hepacivirus hominis, Huh-7; outline: as §2
Hepatitis C virus [21] = test: Antiviral activity against Hepatitis C virus genotype 1b Con 1 infected in human HuH7 cells at 160 nM after 72 hrs by luciferase assay in presence of 0.02 nM daclatasvir; assay type: functional, Hepacivirus hominis, Huh-7; outline: as §1
Hepatitis C virus [22] = test: Antiviral activity against Hepatitis C virus genotype 1b harboring H3R NS4B mutation transfected in human HuH7 cells after 72 hrs by luciferase assay; assay type: functional, cell-based, Hepacivirus hominis; conditions: Huh-7, 72 h; outline: as §3
Hepatitis C virus [23] = test: Antiviral activity against Hepatitis C virus genotype 1b Con 1 infected in human HuH7 cells at 10 nM after 72 hrs by luciferase assay in presence of 30 nM sofobuvir; assay type: functional, Hepacivirus hominis, Huh-7; outline: as §1
Hepatitis C virus [24] = test: Antiviral activity against Hepatitis C virus genotype 1b Con 1 infected in human HuH7 cells at 40 nM after 72 hrs by luciferase assay in presence of 0.08 nM daclatasvir; assay type: functional, Hepacivirus hominis, Huh-7; outline: as §2
Hepatitis C virus [25] = test: Antiviral activity against Hepatitis C virus genotype 1b Con 1 infected in human HuH7 cells at 2.5 nM after 72 hrs by luciferase assay in presence of 7.5 uM clemizole; assay type: functional, Hepacivirus hominis, Huh-7; outline: as §1
Hepatitis C virus [26] = test: Antiviral activity against Hepatitis C virus genotype 1b harboring S282T NS5B (active site) mutation transfected in human HuH7 cells after 72 hrs by luciferase assay; assay type: functional, cell-based, Hepacivirus hominis; conditions: Huh-7, 72 h; outline: as §3
Hepatitis C virus [27] = test: Antiviral activity against Hepatitis C virus genotype 1b Con 1 infected in human HuH7 cells at 20 nM after 72 hrs by luciferase assay in presence of 0.16 nM daclatasvir; assay type: functional, Hepacivirus hominis, Huh-7; outline: as §1
Hepatitis C virus [28] = test: Antiviral activity against Hepatitis C virus genotype 1b Con 1 infected in human HuH7 cells at 20 nM after 72 hrs by luciferase assay in presence of 10 uM clemizole; assay type: functional, Hepacivirus hominis, Huh-7; outline: as §1

O=C(c1nc2scc(C3CC3)n2c1Cl)N1CCN(C2CCCC2)C(=O)C1
CI (Hepatitis C virus [1]): 1.84
CI (Hepatitis C virus [2]): 1.21
EC50 (Hepatitis C virus [3]): 16 nM
CI (Hepatitis C virus [4]): 0.74
CI (Hepatitis C virus [5]): 0.64
CI (Hepatitis C virus [6]): 0.66
CI (Hepatitis C virus [7]): 0.85
CI (Hepatitis C virus [8]): 1.22
EC50 (Hepatitis C virus [9]): 10 nM
CI (Hepatitis C virus [10]): 0.48
CI (Hepatitis C virus [11]): 0.41
CI (Hepatitis C virus [12]): 1.03
CI (Hepatitis C virus [13]): 0.54
CI (Hepatitis C virus [14]): 0.98
CI (Hepatitis C virus [15]): 1.45
CI (Hepatitis C virus [16]): 0.94
CI (Hepatitis C virus [17]): 0.88
CI (Hepatitis C virus [18]): 0.87
CI (Hepatitis C virus [19]): 1.07
CI (Hepatitis C virus [20]): 0.54
CI (Hepatitis C virus [21]): 0.5
EC50 (Hepatitis C virus [22]): 1100 nM
CI (Hepatitis C virus [23]): 0.69
CI (Hepatitis C virus [24]): 0.53
CI (Hepatitis C virus [25]): 0.72
EC50 (Hepatitis C virus [26]): 15 nM
CI (Hepatitis C virus [27]): 0.69
CI (Hepatitis C virus [28]): 0.61
